JNK3 inh – JNK3 kinase activity inhibitors, primary screen, biochemical, human, purified enzyme | 60,000 compounds, 0.61% hits | inhibition, % at 8 µM | HTS; in the data active = inhibition above about 17%
M1 ag – M1 muscarinic receptor agonists, primary screen, CHO-M1 cells, Fluo-4 calcium, agonist mode; Muscarinic acetylcholine receptor M1; 64,000 compounds, 3% hits; B-score at 10 µM; AID 626, 2007; Fluo-4 calcium fluorescence; stronger effect = higher value;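 active = fluorescence rise, raw or as B-score row- and column-corrected plate score, outside the 99.7% band of its plate's samples, either direction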
S1P1 ag pot – S1P1 agonists and agonism potentiators, primary screen, cell-based, primary and confirmation screens, CRE-bla reporter; Sphingosine 1-phosphate receptor 1 (Homo sapiens), P21453; S1P1 CRE-bla cells, forskolin, beta-lactamase FRET, potentiator mode; S1P1 agonist co-added at EC20, 2 nM; 100% = saturating reference agonist, 0% = basal; activation, % at 9.5 µM; 56,000 compounds, 0.57% hits;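 active = activation above a cutoff set at the mean activation of all tested compounds plus 3 SD, cut at about 54% in these data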;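 note: forskolin at 4 µM as EC80 and the EC20 agonist is SEW2871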
Target sequence (P21453 whole entry, looked up): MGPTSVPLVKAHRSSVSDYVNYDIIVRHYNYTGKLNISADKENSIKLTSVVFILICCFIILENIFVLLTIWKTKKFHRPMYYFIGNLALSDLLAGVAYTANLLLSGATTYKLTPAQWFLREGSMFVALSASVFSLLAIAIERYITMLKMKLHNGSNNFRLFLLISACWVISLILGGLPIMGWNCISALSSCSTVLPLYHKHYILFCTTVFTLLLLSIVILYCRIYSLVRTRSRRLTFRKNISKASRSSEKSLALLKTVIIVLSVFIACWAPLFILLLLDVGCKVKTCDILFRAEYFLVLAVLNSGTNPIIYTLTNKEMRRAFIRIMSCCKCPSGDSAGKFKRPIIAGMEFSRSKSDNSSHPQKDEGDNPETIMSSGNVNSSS
Jurkat viability – cytotoxicity toward Jurkat T cells, primary screen, cytotoxicity control, cell-based, Jurkat E6.1, 60K MLSMR library; Jurkat E6.1 viability, ATP luminescence, 48 h; inhibition, % at 4 µM; 56,000 compounds, 1.2% hits; AID 463, 2006;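 active = inhibition above the mean inhibition of all tested compounds plus 3 SD, cut at about 28% in these data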
M1 antagonist – antagonists of rat M1 muscarinic receptor; CHO-M1 cells, Fluo-4 calcium, ACh EC80 antagonist mode; stronger effect = lower value; 64,000 compounds, 3.4% hits; B-score at 10 µM; AID 628, 2007; Muscarinic acetylcholine receptor M1 (Rattus norvegicus), P08482;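 active = calcium fluorescence response, raw or row-and-column corrected B-score, differing from the plate sample mean either way at a set confidence level, mostly lower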
S1P3 agonist – human S1P3 receptor agonists, primary screen, cell-based, primary and confirmation, NFAT-BLA reporter; S1P3 NFAT-BLA reporter cells, agonism, FRET ratio; relative to 1 µM S1P, basal subtracted; activation, % at 4.5 µM; 60,000 compounds, 0.1% hits; AID 373, 2006;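 active = activation above the screen-wide mean plus 3 SD, cut at about 4.5% in these data, passing the limit was not always enough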
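material = human S1P3 NFAT-BLA reporter CHO cells | schedule = 4 h compound at 37 °C, 2 h substrate at RT | measured by = fluorescent BLA substrate, ex 405 nm, em 460/535 nm ratio | controls = 1 µM S1P reference | replication = primary once, confirmation triplicate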
M1 antag confirm – rat M1 muscarinic receptor antagonists, confirmation, CHO cells, Fluo-4 calcium, duplicate | shares compounds with M1 antagonist | ACh EC80 antagonism; stronger effect = lower value | calcium response (max-min fluorescence) at 10 µM | 1,700 compounds, 43% hits | AID 677, 2007;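 active = calcium response below the same-plate mean of wells given acetylcholine alone at its 80%-effect dose, minus 3 SD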
mGluR4 antag – human mGluR4 response to M1 antagonist hits, M1 allosteric modulator project, cell-based, antagonist mode, secondary assay 1 | shares compounds with M1 antagonist | CHO-mGluR4 calcium flux, Fluo-4 fluorescence, glutamate EC80; stronger effect = lower value | AID 678, 2007 | 1,700 compounds, 0.9% hits | fluorescence response (max-min) at 10 µM;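 active = fluorescence response below the plate's average for near-maximal glutamate wells, less 3 SD of those wells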;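 note: raw unnormalized fluorescence span taken in the window right after glutamate addition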
Hits are given with their value; – = inactive; · = no result given. A selection: hits, their analogues and other compounds. The true share with any hit is near 7.4%.

SMILES | JNK3 inh | M1 ag | S1P1 ag pot | Jurkat viability | M1 antagonist | S1P3 agonist | M1 antag confirm | mGluR4 antag
CCOC(=O)c1cc2c(c(CSc3nc4ccccc4c(=O)n3Cc3ccco3)c1)OCOC2 | – | – | – | – | – | – | · | ·
COc1ccc(-c2nn3c(-c4ccco4)nnc3s2)cc1OC | – | – | – | – | – | – | · | ·
Cc1cccn2c(=O)c3cc(C(=O)NC4CCCCC4)c(=N)n(CCN4CCOCC4)c3nc12 | – | – | – | – | -2.42 | – | – | –
CC(=O)c1cccc(NC2c3ccccc3C(=O)N2Cc2ccc3c(c2)OCO3)c1 (stereo not drawn) | – | – | – | – | -3 | – | – | –
COC(=O)c1cc(OC)c(OC)cc1NC(=O)c1ccoc1C | – | – | – | – | – | – | · | ·
O=C(NCc1ccco1)c1cc2cc3ccc(Cl)cc3nc2o1 | – | – | – | – | -2.5 | – | – | –
CN(C)c1nc(Oc2ccc(N)cc2)nc(N(C)C)n1 | – | – | – | – | – | – | · | ·
CCCCn1c(=N)n(CC(O)COc2ccccc2)c2ccccc21 (stereo not drawn) | – | – | – | – | -2.3 | – | – | –
Cc1noc(C)c1COC(=O)c1cc(C)n(-c2ccccc2)c1C | – | – | – | – | -2.69 | – | – | –
CC(O)(C#CCN1CCOCC1)c1ccccc1 (stereo not drawn) | – | – | – | · | – | – | · | ·
Cc1cccn2c(=O)c3cc(C(=O)NC4CCCC4)c(=N)n(C4CCCC4)c3nc12 | · | – | · | · | -4.77 | · | 367 | –
CCn1nnnc1NCc1cccn1C | – | – | – | – | – | – | · | ·
CCc1cc2c(=O)c(-c3nc4ccccc4n3C)c(COCC(=O)O)oc2cc1O | – | – | – | – | – | – | · | ·
Cc1ccc(C)n1-n1c(C)nc2sc3c(c2c1=O)CCCCC3 | – | – | – | – | -5.56 | – | 325 | –
O=C(NCc1ccco1)C1c2ccccc2Oc2ccccc21 | – | – | · | – | -5.4 | – | – | –
O=C(NC1CCCCCCC1)c1ccccc1O | – | – | – | – | -2.2 | – | – | –
CC1=C(C(=O)OCC(C)C)C(c2ccc(F)cc2)NC(=O)N1 (stereo not drawn) | – | – | – | – | – | – | · | ·
CCn1c2ccccc2c2nnc(SCCCn3c(=O)[nH]c4ccccc43)nc21 | – | – | – | – | – | – | · | ·
CCCCN1C(=O)C2ON(c3ccccc3C)C(c3ccco3)C2C1=O (stereo not drawn) | – | – | – | – | -0.941 | – | 532 | –
COC(=O)C1=C(C)NC(C)=C(C(=O)OC)C1c1ccc(NC(C)=O)cc1 | – | – | · | – | – | – | · | ·
O=C(Nc1nc(-c2ccccn2)cs1)C1COc2ccccc2O1 (stereo not drawn) | – | – | – | – | – | – | · | ·
CCOC(=O)c1ccccc1NC(=O)c1ccc(Cl)c(S(=O)(=O)N2CCOCC2)c1 | – | – | · | – | – | – | · | ·
CCCCS/C(=C(/C#N)C(N)=O)c1cc2c([nH]1)CCCC2 | – | – | – | – | -6 | – | 140 | –
CCSC1=C(C#N)C2(CCCCC2)C(C#N)=C(N)N1 | – | – | – | – | -2.7 | – | – | –
O=S(=O)(c1ccc(F)cc1)N1CCN(c2ncnc3c2cnn3-c2ccccc2)CC1 | – | – | – | – | – | – | · | ·
SMILES | JNK3 inh | M1 ag | S1P1 ag pot | Jurkat viability | M1 antagonist | S1P3 agonist | M1 antag confirm | mGluR4 antag
CCn1c(N)c(C(=O)Nc2ccccc2C(=O)OC)sc1=S | – | – | – | – | – | – | · | ·
COCCOC(=O)C1=C(C)NC2=C(C(=O)CC(C)(C)C2)C1c1ccc(N(C)C)cc1 (stereo not drawn) | – | – | – | – | – | – | · | ·
CCOC(=O)N1CCC(N2Cc3cccc(C(=O)NCc4ccccn4)c3C2=O)CC1 | – | – | – | – | -2.5 | – | 500 | –
CN1C(=O)Cc2cc(S(=O)(=O)N3CCOCC3)ccc21 | – | – | – | – | – | – | · | ·
O=C(Nc1ccc(F)cc1F)NC1CC(=O)N(Cc2ccccc2)C1 (stereo not drawn) | – | – | – | – | – | – | · | ·
CCOC(=O)N1CCC(NC(=O)c2sc3nc4n(c(=O)c3c2C)CCCC4)CC1 | · | – | · | · | -2.6 | · | – | –
CCOc1ccc(CNc2ccc3c(c2)nc(C)n3C)cc1 | – | – | · | – | -6 | – | 448 | –
CC(Oc1ccc2oc(-c3ccccc3)c(C(=O)O)c2c1)C(=O)O (stereo not drawn) | – | – | – | – | – | – | · | ·
COc1ccc(C(C(=O)OC(C)CN(C)C)c2ccccc2)cc1 (stereo not drawn) | – | – | – | – | -2.97 | – | 333 | –
Cc1cccn2c(=O)c3cc(C(=O)NC(C)c4ccccc4)c(=N)n(CCCn4ccnc4)c3nc12 (stereo not drawn) | – | – | – | – | -2.9 | 4.7 | 317 | –
CCCCn1c(SCC(=O)Nc2nnc(CC)s2)nc2ccccc2c1=O | – | – | – | – | -7.8 | – | – | –
CC(c1ccccc1)N1CNc2c(c(=O)n(C)c(=O)n2C)C1 (stereo not drawn) | – | – | · | – | – | – | · | ·
CCCC(CCC)C(=O)OC1C[C@H]2CC[C@@H](C1)[N+]2(C)C (stereo partly drawn) | – | – | – | · | -15 | – | 30 | –
CCOC(=O)Cn1c2c(c(=N)c3c1CCC3)CCC2 | – | – | – | – | – | – | · | ·
O=C(NCCN1CCOCC1)c1ccc2c(c1)N(Cc1ccc(F)cc1)C(=O)CS2 | – | – | – | – | -9.1 | – | 398 | –
Oc1c(C(Nc2ccccn2)c2ccccn2)ccc2cccnc12 (stereo not drawn) | – | – | – | – | -3.6 | – | – | –
Cc1cccn2c(=O)c3cc(C#N)c(=NC(=O)c4ccc5c(c4)OCO5)n(CC(C)C)c3nc12 | – | – | – | – | – | – | · | ·
COc1ccccc1N1CCN(CCCC(=O)c2ccc(F)cc2)CC1 | – | – | – | – | -2 | – | 266 | –
CCOC(=O)c1c(CN2CCCCC2)n(C)c2ccc(OC)c(S(=O)(=O)c3ccccc3)c12 | · | – | · | · | – | · | · | ·
CCc1c(C)nc(/N=C(/NC(=O)c2ccccc2)Nc2ccccc2OC)[nH]c1=O | – | – | – | – | – | – | · | ·
CNC(=O)CN(c1ccc(C(C)C)cc1)S(C)(=O)=O | · | – | · | · | – | · | · | ·
CCCCn1c(SCC(=O)Nc2nnc(CC)s2)nc2c1c(=O)n(C)c(=O)n2C | – | – | – | – | – | – | · | ·
Cc1ccc(-n2nnc3c(SCC(=O)NCC4CCCO4)ncnc32)cc1 (stereo not drawn) | · | – | · | · | -2.4 | · | – | –
O=C(CSc1nc2ccccc2[nH]1)NCCCn1ccnc1 | – | – | – | – | – | – | · | ·
O=C(OCCN1CCCCC1)c1ccccc1Cl | – | – | – | – | -2.6 | – | – | –

Screening results deposited in PubChem by several laboratories.
